Laboratory results taken from ChEMBL document CHEMBL1145648, “Antibacterial activity in serum of the 3,5-diamino-piperidine translation inhibitors” (Bioorg Med Chem Lett, 2008).
Converted amounts (≈) assume the structure as drawn.

Experiments:
Format in all cases: functional
[1] = tested on: Pseudomonas aeruginosa; experiment: Antibacterial activity against Pseudomonas aeruginosa ATCC 27853 by microdilution method
Outline: (§1)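 MIC (µg/ml) by broth microdilution in Mueller Hinton medium per NCCLS guidance; E. coli ATCC 25922 and P. aeruginosa ATCC 27853.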

[2] = tested on: Escherichia coli; experiment: Inhibition of transcription-translation activity in Escherichia coli
Outline: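 Coupled in vitro transcription–translation using E. coli extracts; IC50 in µM.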

[3] = tested on: Escherichia coli; experiment: Antibacterial activity against Escherichia coli ATCC 25922 by microdilution method; outline: as §1
[4] = tested on: Pseudomonas aeruginosa; experiment: Antibacterial activity against Pseudomonas aeruginosa by agar dilution method
Outline: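 Agar dilution susceptibility testing on Mueller Hinton agar, performed by Fujisawa Pharmaceuticals; MIC50/80/90 denote concentration inhibiting that percent of isolates.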

[5] = tested on: Escherichia coli; experiment: Antibacterial activity against Escherichia coli ATCC 25922 by microdilution method in presence of serum
Outline: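 Broth microdilution in MH medium per NCCLS, run with and without 50% mouse serum; MIC (µg/ml) in serum reported as fold shift relative to serum-free MIC; strains E. coli ATCC 25922 and P. aeruginosa ATCC 27853.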

| MIC [1] | IC50 [2] | MIC [3] | MIC50 [4] | MIC80 [4] | MIC90 [4] | SMILES | Fold change [5] |
| --- | --- | --- | --- | --- | --- | --- | --- |
| 16 µg/mL | 0.4 µM | 8 µg/mL |  |  |  | Cl.N[C@@H]1C[C@H](N)CN(c2nc(N3C[C@H](N)C[C@H](N)C3)c3[nH]c(Nc4ccc(NC(=O)c5ccc6cccnc6c5O)cc4)nc3n2)C1 |  |
| ≤ 0.5 µg/mL | 2.2 µM | ≥ 64 µg/mL |  |  |  | Cl.N[C@@H]1C[C@H](N)CN(c2cc(Nc3ccc(NC(=O)c4cnc5ccccc5c4O)cc3)cc(N3C[C@H](N)C[C@H](N)C3)n2)C1 |  |
| 1 µg/mL | 9 µM | 4 µg/mL |  |  |  | Cl.N[C@@H]1C[C@H](N)CN(c2nc(Nc3ccc(NC(=O)c4cc(Cl)ccc4O)c(O)c3)nc(N3C[C@H](N)C[C@H](N)C3)n2)C1 |  |
| 1 µg/mL | 14 µM | 2 µg/mL |  |  |  | Cl.N[C@@H]1C[C@H](N)CN(c2nc(N3C[C@H](N)C[C@H](N)C3)c(Cl)c(Nc3ccc(NC(=O)c4ccc5ccccc5c4O)cc3)c2Cl)C1 |  |
| 1 µg/mL | 0.9 µM | 32 µg/mL |  |  |  | CCn1cc(C(=O)Nc2ccc(Nc3nc(N4C[C@H](N)C[C@H](N)C4)nc(N4C[C@H](N)C[C@H](N)C4)n3)cc2)c(=O)c2cnc(N3CCNCC3)nc21.Cl |  |
| 1 µg/mL | 2 µM | ≤ 0.5 µg/mL |  |  |  | CCn1cc(C(=O)Nc2ccc(Nc3nc(N4C[C@H](N)C[C@H](N)C4)nc(N4C[C@H](N)C[C@H](N)C4)n3)cc2)c(=O)c2cc(F)c(N3CCNCC3)cc21.Cl |  |
| 2 µg/mL | 0.4 µM | 64 µg/mL |  |  |  | Cl.N[C@@H]1C[C@H](N)CN(c2nc(Nc3ccc(NC(=O)c4cn(C5CC5)c5cc(N6CCNCC6)c(F)cc5c4=O)cc3)nc(N3C[C@H](N)C[C@H](N)C3)n2)C1 |  |
| 2 µg/mL | 1.3 µM | ≤ 0.5 µg/mL |  |  |  | CCN1CCN(c2cc3c(cc2F)c(=O)c(C(=O)Nc2ccc(Nc4nc(N5C[C@H](N)C[C@H](N)C5)nc(N5C[C@H](N)C[C@H](N)C5)n4)cc2)cn3C2CC2)CC1.Cl |  |
| 2 µg/mL | 18 µM | 1 µg/mL |  |  |  | Cl.N[C@@H]1C[C@H](N)CN(c2nc3nc(Nc4ccc(NC(=O)c5ccc6ccccc6c5O)cc4)nc(N4C[C@H](N)C[C@H](N)C4)c3[nH]2)C1 |  |
| 2 µg/mL |  | 4 µg/mL |  |  |  | Cl.N[C@@H]1C[C@H](N)CN(c2nc(Nc3ccc(NC(=O)c4ccc5cccnc5c4O)cc3)nc(N3C[C@H](N)C[C@H](N)C3)n2)C1 |  |
| ≤ 0.5 µg/mL | 24 µM | 1 µg/mL |  |  |  | Cl.N[C@@H]1C[C@H](N)CN(c2nc(Nc3ccc(NC(=O)c4ccc5ccccc5c4)cc3)nc(N3C[C@H](N)C[C@H](N)C3)n2)C1 |  |
| 8 µg/mL | 18 µM | ≤ 0.5 µg/mL |  |  |  | Cl.N[C@@H]1C[C@H](N)CN(c2cc(Nc3ccc(NC(=O)c4ccc5ccccc5c4O)cc3)nc(N3C[C@H](N)C[C@H](N)C3)n2)C1 |  |
| 1 µg/mL |  | 1 µg/mL |  |  |  | Cl.N[C@@H]1C[C@H](N)CN(c2nc(N3C[C@H](N)C[C@H](N)C3)c3[nH]c(Nc4ccc(NC(=O)c5cnc6ccccc6c5O)cc4)nc3n2)C1 |  |
| 8 µg/mL | 0.8 µM | 8 µg/mL |  |  |  | Cl.N[C@@H]1C[C@H](N)CN(c2nc(N3C[C@H](N)C[C@H](N)C3)c(Cl)c(Nc3ccc(NC(=O)C4=CN(C5CC5)C5C=C(N6CCNCC6)C(F)=CC5C4=O)cc3)c2Cl)C1 (stereo not given in full) |  |
| 8 µg/mL | 1 µM | 16 µg/mL |  |  |  | CC1COc2c(N3CCNCC3)c(F)cc3c(=O)c(C(=O)Nc4ccc(Nc5nc(N6C[C@H](N)C[C@H](N)C6)nc(N6C[C@H](N)C[C@H](N)C6)n5)cc4)cn1c23.Cl (stereo not given in full) |  |
| 2 µg/mL | 11 µM | 4 µg/mL |  |  |  | Cl.N[C@@H]1C[C@H](N)CN(c2nc(Nc3ccc(NC(=O)c4ccccc4O)c(O)c3)nc(N3C[C@H](N)C[C@H](N)C3)n2)C1 |  |

| MIC [1] | IC50 [2] | MIC [3] | MIC50 [4] | MIC80 [4] | MIC90 [4] | SMILES | Fold change [5] |
| --- | --- | --- | --- | --- | --- | --- | --- |
| 1 µg/mL | 5 µM | 4 µg/mL |  |  |  | Cl.N[C@@H]1C[C@H](N)CN(c2nc(Nc3ccc(NC(=O)c4cnc5ccccc5c4O)cc3)nc(N3C[C@H](N)C[C@H](N)C3)n2)C1 |  |
|  |  |  | 4 µg/mL | 4 µg/mL | 8 µg/mL | Cl.N[C@@H]1C[C@H](N)CN(c2nc(Nc3ccc(NC(=O)c4ccc(Cl)cc4)c(O)c3)nc(N3C[C@H](N)C[C@H](N)C3)n2)C1 |  |
| ≤ 0.5 µg/mL | 4 µM | 8 µg/mL |  |  |  | Cl.N[C@@H]1C[C@H](N)CN(c2nc(Nc3ccc(NC(=O)c4cccnc4O)c(O)c3)nc(N3C[C@H](N)C[C@H](N)C3)n2)C1 |  |
| 4 µg/mL | 10 µM | 8 µg/mL |  |  |  | Cl.N[C@@H]1C[C@H](N)CN(c2nc(Nc3ccc(NC(=O)c4ncccc4O)c(O)c3)nc(N3C[C@H](N)C[C@H](N)C3)n2)C1 |  |
| 1 µg/mL | 26 µM | 2 µg/mL |  |  |  | Cl.N[C@@H]1C[C@H](N)CN(c2cc(Nc3ccc(NC(=O)c4ccc5ccccc5c4O)cc3)cc(N3C[C@H](N)C[C@H](N)C3)n2)C1 |  |
| ≤ 0.5 µg/mL | 3 µM | 4 µg/mL |  |  |  | Cl.N[C@@H]1C[C@H](N)CN(c2nc(Nc3ccc(NC(=O)c4cc(Cl)cnc4O)c(O)c3)nc(N3C[C@H](N)C[C@H](N)C3)n2)C1 | 2 |
| 1 µg/mL | 24 µM | 4 µg/mL |  |  |  | Cl.N[C@@H]1C[C@H](N)CN(c2nc(Nc3ccc(NC(=O)c4cnc5ccccc5c4O)c(Cl)c3)nc(N3C[C@H](N)C[C@H](N)C3)n2)C1 |  |
| ≤ 0.5 µg/mL | 16 µM | 2 µg/mL |  |  |  | Cl.N[C@@H]1C[C@H](N)CN(c2cc(Nc3ccc(NC(=O)c4ccc5ccccc5c4O)cc3)nc(N3C[C@H](N)C[C@H](N)C3)c2)C1 |  |
| 2 µg/mL | 2 µM | 4 µg/mL |  |  |  | CCn1cc(C(=O)Nc2ccc(Nc3nc(N4C[C@H](N)C[C@H](N)C4)nc(N4C[C@H](N)C[C@H](N)C4)n3)cc2)c(=O)c2ccc(C)nc21.Cl |  |
| 1 µg/mL | 3 µM | 1 µg/mL |  |  |  | CCn1cc(C(=O)Nc2ccc(Nc3nc(N4C[C@H](N)C[C@H](N)C4)nc(N4C[C@H](N)C[C@H](N)C4)n3)cc2)c(=O)c2cc3c(cc21)OCO3.Cl |  |
| 1 µg/mL | 5 µM | 1 µg/mL |  |  |  | Cl.N[C@@H]1C[C@H](N)CN(c2nc(Nc3ccc(NC(=O)c4cnc5ccccc5c4O)c(O)c3)nc(N3C[C@H](N)C[C@H](N)C3)n2)C1 |  |
| 2 µg/mL | 12 µM | 2 µg/mL |  |  |  | Cl.N[C@@H]1C[C@H](N)CN(c2cc(Nc3ccc(NC(=O)c4ccc5ccccc5c4O)cc3)cc(N3C[C@H](N)C[C@H](N)C3)c2)C1 |  |
| ≤ 0.5 µg/mL | 24 µM | 1 µg/mL |  |  |  | Cl.N[C@@H]1C[C@H](N)CN(c2nc(Nc3ccc(NC(=O)c4ccc5ccccc5c4O)cc3)nc(N3C[C@H](N)C[C@H](N)C3)n2)C1 |  |
|  |  |  | > 128 µg/mL | > 128 µg/mL | > 128 µg/mL | O=C(N[C@H](CO)[C@H](O)c1ccc([N+](=O)[O-])cc1)C(Cl)Cl [CHLORAMPHENICOL] |  |
|  |  |  | 8 µg/mL (≈ 15.5 µM) | 32 µg/mL (≈ 61.8 µM) | 64 µg/mL (≈ 124 µM) | CCN1CCN(C(=O)N[C@@H](C(=O)N[C@@H]2C(=O)N3[C@@H]2SC(C)(C)[C@@H]3C(=O)O)c2ccccc2)C(=O)C1=O [PIPERACILLIN] |  |
|  |  |  | 32 µg/mL (≈ 72 µM) | 64 µg/mL (≈ 144 µM) | 64 µg/mL (≈ 144 µM) | CN(C)[C@@H]1C(O)=C(C(N)=O)C(=O)[C@@]2(O)C(O)=C3C(=O)c4c(O)cccc4[C@@](C)(O)[C@H]3C[C@@H]12 [TETRACYCLINE] |  |

| SMILES | MIC [1] | IC50 [2] | MIC [3] | MIC50 [4] | MIC80 [4] | MIC90 [4] | Fold change [5] |
| --- | --- | --- | --- | --- | --- | --- | --- |
| NCC[C@H](O)C(=O)N[C@@H]1C[C@H](N)[C@@H](O[C@H]2O[C@H](CN)[C@@H](O)[C@H](O)[C@H]2O)[C@H](O)[C@H]1O[C@H]1O[C@H](CO)[C@@H](O)[C@H](N)[C@H]1O [AMIKACIN] |  |  |  | 4 µg/mL (≈ 6.83 µM) | 8 µg/mL (≈ 13.7 µM) | 32 µg/mL (≈ 54.6 µM) |  |
| CC(C)(O/N=C(\C(=O)N[C@@H]1C(=O)N2C(C(=O)[O-])=C(C[n+]3ccccc3)CS[C@H]12)c1csc(N)n1)C(=O)O [CEFTAZIDIME] |  |  |  | 2 µg/mL (≈ 3.66 µM) | 8 µg/mL (≈ 14.6 µM) | 16 µg/mL (≈ 29.3 µM) |  |
| C[C@@H](O)[C@H]1C(=O)N2C(C(=O)O)=C(SCCNC=N)C[C@H]12 [IMIPENEM ANHYDROUS] |  |  |  | 2 µg/mL (≈ 6.68 µM) | 16 µg/mL (≈ 53.4 µM) | 16 µg/mL (≈ 53.4 µM) |  |
| CCn1cc(C(=O)O)c(=O)c2ccc(C)nc21 [NALIDIXIC ACID] |  | > 100 µM |  |  |  |  |  |
